Most compounds without a hit are left out; they make up all but 3.3% or so of the library.
CendR NRP1 mod: NRP-1/CendR interaction modulation. inhibition, % at 25 µM. 360,000 compounds, 0.85% hits. O14786. FAM-RPARPAR peptide binding to NRP-1, fluorescence polarization;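 active means inhibition or corrected inhibition above about 18%, plus a signal ratio from 0.5 to 1.5, limit read from the data, passing the limit was not always enough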
PfM18AAP inh: blocks P. falciparum M18 aspartyl aminopeptidase. inhibition, % at 7.35 µM. recombinant PfM18AAP, H-Glu-NHMec fluorogenic cleavage. 290,000 compounds, 1.2% hits;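 active means inhibition above the campaign mean inhibition over all tested compounds plus 3 SD, cut at about 28% in these data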;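 further: 0% = plate median of test compound wells and 100% = 2 mM ZnCl2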
HTR2A ag: activates the mouse 5-HT2A serotonin receptor. P35363. activation, % at 7.6 µM. 360,000 compounds, 0.66% hits. CHO-K1 mHTR2A beta-arrestin complementation, luminescence; percent of 30 µM serotonin response;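 active means activation above a run cutoff, the mean activation of all tested compounds plus 3 SD, cut at about 14% in these data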;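 further: 0% = plate median of compound wells and 100% = 30 µM serotonin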
Target sequence (P35363 whole entry, looked up): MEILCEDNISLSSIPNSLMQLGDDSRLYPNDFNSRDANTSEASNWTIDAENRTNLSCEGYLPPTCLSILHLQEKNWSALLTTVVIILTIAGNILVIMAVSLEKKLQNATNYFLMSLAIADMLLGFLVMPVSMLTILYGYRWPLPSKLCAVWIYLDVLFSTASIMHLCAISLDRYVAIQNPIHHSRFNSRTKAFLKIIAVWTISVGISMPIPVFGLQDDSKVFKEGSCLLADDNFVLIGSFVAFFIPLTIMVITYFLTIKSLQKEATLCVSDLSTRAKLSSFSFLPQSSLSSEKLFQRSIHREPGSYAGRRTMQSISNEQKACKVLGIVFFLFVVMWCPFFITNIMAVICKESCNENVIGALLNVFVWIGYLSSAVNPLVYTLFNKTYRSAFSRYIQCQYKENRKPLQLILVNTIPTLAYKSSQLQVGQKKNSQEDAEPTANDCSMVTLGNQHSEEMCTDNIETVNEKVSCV
sPLA2-III inh: Inhibits HGIII-sPLA2 liposome hydrolysis, primary screen. Q9NZ20. QFRET BODIPY PC-A2 liposome hydrolysis, fluorescence. inhibition, % at 12.2 µM. 370,000 compounds, 0.56% hits;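 active means inhibition above mean plus 3 SD of compounds lying within the high and low control bounds, cut at about 19% in these data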;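 further: 0% = median of test compound wells and 100% = no enzyme DMSO wells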
Arr AP2 block: inhibitors of human beta-arrestin and AP2 interaction; AID 504490; 340,000 compounds, 0.31% hits; FITC-arrestin peptide / GST-AP2 beads, flow cytometry; AP2 beta2 appendage carries R879A mutation; inhibition, % at 10 µM;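 active means inhibition above a set limit, near 3 SD of compounds lacking own fluorescence, cut at about 54% in these data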;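 further: plate controls were DMSO wells for no effect and 5 µM unlabelled arrestin peptide for full effect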
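Test system: GST-tagged AP2 beta2-adaptin appendage (R879A) on 4 µm glutathione beads; also added: fluorescein-tagged arrestin peptide at 50 nM final; timing: 12 min plus 1 h, RT; signal: flow cytometry, FL1 (488/535 nm); read-out: percent drop in bead-associated FITC signal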
Lipid droplet: modulators of hepatic lipid droplet formation; 240,000 compounds, 0.4% hits; AML12 mouse hepatocytes, oleate lipid droplets, BODIPY imaging; inhibition, % at 6.5 µM;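 active means lipid droplet intensity inhibited by at least 50%, with more than 500 cells counted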
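Material – mouse AML12 hepatocyte cell line, fixed after treatment · Compound dosing – one dose, 6.5 µM compound · Times – compound with oleate, overnight · Measured by – Image-based BODIPY and DAPI two-channel analysis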
Arr AP2 CP1: blocks beta-arrestin peptide binding to human AP2; shares compounds with Arr AP2 block; GST-AP2 beads, FITC arrestin peptide binding, flow cytometry; GST-fused beta2-adaptin appendage, R879A mutant; inhibition, % at 10 µM; 1,300 compounds, 2% hits; AID 504908;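 active means inhibition above a set limit, roughly 3 SD of non-fluorescent compound noise, cut at about 38% in these data; inactive means inhibition at or below that limit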;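 further: loss of bead fluorescence from 50 nM FITC arrestin peptide bound to appendage; 0% = negative control wells and 100% = excess unlabelled arrestin peptide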
GST GSH counter: disrupts GST binding to glutathione beads, arrestin-AP2 artifact; shares compounds with Arr AP2 block; GST-fluorescein binding to GSH beads, fluorescence, counter-screen; inhibition, % at 10 µM; 1,300 compounds, 2% hits; AID 588338;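 active means inhibition above 50%, about 3 SD of the inhibition seen with non-fluorescent compounds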;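 further: fluorescein maleimide labelled GST captured on 4 micron glutathione beads; higher means more loss of bead fluorescence from quenching or blocked binding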
* = called active by the depositor; · = no result shown.

SMILES	CendR NRP1 mod	PfM18AAP inh	HTR2A ag	sPLA2-III inh	Arr AP2 block	Lipid droplet	Arr AP2 CP1	GST GSH counter
COc1cc(-c2nnc(-c3ccccc3)o2)cc(OC)c1OC	3.1	-1.2	0.2	-2.1	10.4	10.6	·	·
N#Cc1cn(CCOc2ccc(F)cc2)c2ccccc12	-5.5	0.1	-9.2	-14.6	56.7*	0.4	8.1	-9.3
O=C(O)c1ccccc1NS(=O)(=O)c1ccc(NNC(=S)Nc2ccc(OC(F)F)cc2)c([N+](=O)[O-])c1	25.6*	43.8*	-2.6	-28.5	61.9*	-2.2	-2.2	-4.8
N#Cc1ccccc1OCC(=O)OCC(=O)NCc1ccc2c(c1)OCO2	16.5	·	7.2	3.3	54.9*	·	4.8	-5.1
Cc1nnsc1C(=O)NC1CCCc2c1cnn2-c1ccccc1F (stereo not given)	2.8	-7.9	3.5	1.5	17.4	10.3	·	·
COC(=O)C1CN(Cc2cn(Cc3ccc(C)cc3)nn2)CCS(=O)(=O)N1Cc1ccc(C)cc1 (stereo not given)	·	·	·	3.7	·	·	·	·
C[C@H](CO)N1C[C@H](C)[C@@H](CN(C)S(=O)(=O)c2ccccc2)Oc2ccc(NC(=O)Nc3ccccc3)cc2C1=O	10.9	·	2.3	-34.6	54.4*	·	10.4	-8.4
COc1ccc(-n2nnnc2C(c2ccccc2)N2CCN(C/C=C/c3ccccc3)CC2)cc1 (stereo not given)	0.0	·	-9.6	-8.9	·	·	·	·
O=C(NC(=S)N1CCN(C/C=C/c2ccccc2)CC1)c1ccc(Cl)nc1	8.7	-5.0	0.9	10.7	11.1	-13.5	·	·
COc1ccc(C(=O)N2CCCCC2c2cc(C(=O)NCc3ccc(Cl)c(Cl)c3)no2)cc1 (stereo not given)	-8.6	·	-7.5	-19.1	·	·	·	·
CC(/C=N/Nc1nc2ccccc2[nH]1)=C\c1ccccc1	3.5	9.3	-4.0	1.1	106.8*	10.9	1.4	9.0
CCN(CC)S(=O)(=O)c1cccc(C(=O)N/N=C/c2cc(OC)c(O)c(OC)c2)c1	2.7	11.1	4.1	-8.6	60.3*	-26.9	-3.0	1.0
COc1ccc(OC)c(NC(=O)c2ccc(CN(c3cc(Cl)ccc3C)S(=O)(=O)c3ccccc3)cc2)c1	-4.2	5.8	2.5	5.7	82.1*	·	8.8	-2.6
O=S1(=O)N=C(N(CCO)/N=C/c2ccccc2)c2ccccc21	17.8	-13.0	-6.2	-4.2	60.3*	-23.7	2.5	27.7
COc1ccc(S(=O)(=O)N(C)C[C@H]2Oc3ccc(NS(=O)(=O)c4cn(C)cn4)cc3C(=O)N([C@H](C)CO)C[C@@H]2C)cc1	0.0	·	-2.2	9.3	73.0*	·	0.2	-3.4
CCCn1c(=O)c2[nH]cnc2n(-c2ccc(Cl)cc2)c1=O	5.1	4.0	-2.1	5.8	57.8*	8.2	11.5	-9.0
CN1C(=O)c2cc(NC(=O)C3CCOCC3)ccc2OC[C@@H]2O[C@@H](CC(=O)NCc3ccccc3F)CC[C@@H]21	·	·	·	2.0	·	·	·	·
Cc1ccc2nc3c(c(C(=O)OCC(=O)NC4CCS(=O)(=O)C4)c2c1)CCCC3 (stereo not given)	7.7	-5.2	2.5	0.8	57.0*	16.7	1.7	-3.4
COc1ccc(CCN(Cc2cc3cccc(C)c3[nH]c2=O)C(=O)NC2CCCCC2)cc1OC	-2.2	7.0	3.3	-4.0	8.6	-2.4	-1.5	-4.8
COC(=O)[C@]12C[C@H](CC(=O)NCc3cccc4ccccc34)C(=O)N(Cc3ccco3)C1=C[C@H](COCc1ccccc1)O[C@@H]2C	·	·	·	-13.3	·	·	·	·
CN1CC(O)([C@H](Cc2ccccc2)NC(=O)OC(C)(C)C)OCC1C(=O)NCc1cccc2ccccc12 (stereo not given in full)	·	·	·	-12.2	·	·	·	·
COc1ccc(C(=O)NNC2=Nc3cccc4cccc2c34)cc1	-8.4	2.1	-2.0	7.4	14.7	16.6	·	·
COC(CNC(=O)c1ccc2c(c1)nc(C)n2-c1cccc(F)c1)OC	1.5	-7.9	0.3	1.4	-6.4	-0.6	·	·
CCC(C(=O)NCc1ccco1)N(Cc1cccs1)C(=O)CNS(=O)(=O)c1ccccc1 (stereo not given)	-3.4	-1.3	0.8	-8.1	54.7*	-14.6	-1.9	-0.1
COc1ccc(NC(=S)N(CCCN2CCCC2)Cc2cccs2)cc1	15.2	-1.4	0.7	8.2	-7.3	1.4	·	·
SMILES	CendR NRP1 mod	PfM18AAP inh	HTR2A ag	sPLA2-III inh	Arr AP2 block	Lipid droplet	Arr AP2 CP1	GST GSH counter
CC(C)[C@H](NC(=O)c1ccccc1)C(=O)OCC(=O)c1ccccc1F	-10.8	-7.2	4.2	0.3	40.5	-3.7	·	·
O=C(/C=C(\Nc1ccc(Cl)c(Cl)c1)c1ccccc1)c1ccccc1	·	·	·	4.4	·	·	·	·
O=c1c2c3c(sc2nc2n1CCCCC2)CCC3	-7.7	3.9	8.9	-2.1	104.3*	-18.8	-2.6	-4.7
CC(=O)Nc1cccc(-c2csc(C(O)c3ccccc3)n2)c1 (stereo not given)	3.1	·	-3.8	5.9	·	·	·	·
O=C(O)Cc1cn(-c2ccccc2)nc1-c1ccccc1	-7.2	-3.0	1.2	1.1	0.9	8.9	·	·
COc1ccc(NC(=S)N(Cc2cccc(Br)c2)CC2CCC(C(=O)O)CC2)cc1 (stereo not given)	9.6	3.5	2.6	-2.9	39.1	-17.5	·	·
O=[N+]([O-])c1cc2c(ccc3occc32)o1	·	·	·	5.3	·	·	·	·
COc1ccc(-c2csc(NC(=S)NC(=O)/C=C/c3ccco3)n2)cc1Br	-17.5	7.6	0.3	3.6	87.7*	10.5	-1.6	-8.6
CCCC(=O)NC(c1ccccc1OC)c1ccc2cccnc2c1O (stereo not given)	-11.0	11.4	-3.3	·	16.1	-27.4	·	·
CCOc1cccc(-c2cc(=O)[nH][nH]2)c1	3.4	9.6	-1.1	-34.2	73.6*	-17.4	-4.0	-4.6
CCc1ccc(C2NC(C(=O)O)CS2)cc1 (stereo not given)	·	0.8	·	·	·	9.5	·	·
COc1ccc(Nc2nccc(-c3ccc(C#N)cc3)n2)cc1	-3.6	2.6	-0.6	5.1	-5.2	-14.2	·	·
Cc1cccc2cc(/C=C3\N=C(c4ccccc4)OC3=O)c(N3CCOCC3)nc12	65.1	-7.1	1.1	-9.5	67.3*	·	13.7	22.8
Cn1nnc(NC(=S)NC(=O)c2cccc3c(Cl)cccc23)n1	2.5	9.6	1.1	18.7	55.9*	4.2	0.2	-7.6
CCOCCCNS(=O)(=O)c1ccc(NC(=O)c2ccc(OC)c([N+](=O)[O-])c2)cc1	1.8	10.8	1.2	-6.8	55.8*	-12.7	10.1	7.3

Bioassay records from PubChem BioAssay.
